≈ marks a conversion by molar mass, not a printed value.

1 compound from ChEMBL document CHEMBL4014285, “Novel, highly potent systemic glucokinase activators for the treatment of Type 2 Diabetes Mellitus” (Bioorg Med Chem Lett, 2017) can be followed below.

One data set concerns Plasma. The data set can be described thus: Total drug level in po dosed HFD-fed C57BL/6 mouse plasma measured at 4 hrs post dose. Type of data set: ADME, organism-based. Particulars: in vivo. In a few lines: (§1)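 3-week high fat diet-fed C57BL/6 mice given 0.01, 0.03 or 0.10 mg/kg orally; total (bound plus unbound) drug concentration in plasma sampled 4 h after dosing.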
A short description of data set [1]: Volume of distribution at steady state in rat. Format: ADME. Particulars: in vivo, read-out: Vdss.
Data set [2] is described as follows: Stability of compound in human liver microsomes assessed as compound remaining at 1 uM measured after 30 mins. Type of data set: ADME, microsome. Particulars: read-out: Stability. In a few lines:
(§2)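 Human or rat liver microsome preparations incubated with compound; percent parent remaining after 30 min.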

Data set [3] in a line: Solubility of the compound at pH 7. Format: physicochemical. The note with it: buffer.
For data set [4], the species on record is Rattus norvegicus. The data set can be described thus: Dose normalized AUC in rat. Type of data set: ADME. Particulars: in vivo.
Data set [5] deals with T1, Hexokinase-4 (Rattus norvegicus, UniProt P17712).
T1 sequence (P17712 whole entry): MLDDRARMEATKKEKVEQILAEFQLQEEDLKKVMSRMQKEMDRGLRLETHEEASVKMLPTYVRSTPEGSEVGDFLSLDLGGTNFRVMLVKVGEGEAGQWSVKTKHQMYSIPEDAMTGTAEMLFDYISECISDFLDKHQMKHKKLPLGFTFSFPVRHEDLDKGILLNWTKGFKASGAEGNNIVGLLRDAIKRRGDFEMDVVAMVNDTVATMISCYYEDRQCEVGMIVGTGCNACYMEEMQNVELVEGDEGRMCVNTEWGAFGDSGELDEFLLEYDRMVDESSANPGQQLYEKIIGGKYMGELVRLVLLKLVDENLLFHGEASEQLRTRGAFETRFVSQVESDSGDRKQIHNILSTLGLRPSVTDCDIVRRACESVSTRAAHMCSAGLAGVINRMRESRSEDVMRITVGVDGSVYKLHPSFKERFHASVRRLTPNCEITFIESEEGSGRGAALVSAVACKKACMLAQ
Put plainly: Activation of glucokinase in rat INS-1 cells assessed as increase in D-2-deoxyglucose-6-phosphate level in presence of D-2-deoxyglucose by HILIC LC-MS method. Format: cell-based. An outline of the steps:
(§3)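 GKACA cell assay in rat INS-1 Clone-13 insulinoma cells or freshly isolated primary rat hepatocytes; intracellular D-2-deoxyglucose-6-phosphate formed from exogenous D-2-deoxyglucose quantified by HILIC LC-MS; EC50 from a single titration.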

Data set [6] can be described thus: Solubility of the compound at pH 2. Format: physicochemical. Particulars: buffer.
Data set [7] can be described thus: Total drug level in HFD-fed C57BL/6 mouse plasma at 0.03 mg/kg, po measured at 4 hrs post dose. Format: ADME, organism-based. An outline of the steps:
as §1

Data set [8] is described as follows: Apparent permeability in pig LLC-PK1 cells. Type of data set: ADME, cell-based, Sus scrofa.
Data set [9] is described as follows: Clearance in rat. Type of data set: ADME. The note with it: in vivo.
Data set [10] in a line: Apparent permeability in MDCK cells. Format: ADME, cell-based, Canis lupus familiaris. Particulars: dog.
Data set [11] is described as follows: Oral bioavailability in rat. Type of data set: ADME, organism-based. The note with it: in vivo.
Data set [12] can be described thus: Total drug level in HFD-fed C57BL/6 mouse plasma at 0.01 mg/kg, po measured at 4 hrs post dose. Format: ADME, organism-based. An outline of the steps: as §1
Data set [13] is described as follows: Stability of compound in rat liver microsomes assessed as compound remaining at 1 uM measured after 30 mins. Type of data set: ADME, microsome. Particulars: read-out: Stability. In a few lines: as §2
Data set [14] in a line: Unbound fraction in human plasma. Type of data set: ADME, cell-free. An outline of the steps:
(§4)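 Unbound fraction determined in 100% human or C57BL/6 mouse plasma.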

Data set [15] has as its target T2, Hexokinase-4 (Homo sapiens, UniProt P35557).
T2 sequence (P35557 whole entry): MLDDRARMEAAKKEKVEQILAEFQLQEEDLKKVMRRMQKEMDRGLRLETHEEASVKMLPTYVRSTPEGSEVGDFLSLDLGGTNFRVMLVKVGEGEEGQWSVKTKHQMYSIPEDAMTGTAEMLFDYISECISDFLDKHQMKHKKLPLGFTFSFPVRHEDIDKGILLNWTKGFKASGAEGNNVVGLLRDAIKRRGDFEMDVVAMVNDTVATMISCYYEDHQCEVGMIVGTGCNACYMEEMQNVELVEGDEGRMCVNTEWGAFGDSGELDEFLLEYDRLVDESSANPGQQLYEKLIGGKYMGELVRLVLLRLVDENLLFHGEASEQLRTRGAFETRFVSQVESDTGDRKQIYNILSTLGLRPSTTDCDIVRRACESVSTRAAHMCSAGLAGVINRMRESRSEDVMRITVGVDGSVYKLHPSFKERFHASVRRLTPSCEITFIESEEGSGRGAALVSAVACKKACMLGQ
Put plainly: Activation of recombinant human glucokinase assessed as conversion of D-glucose to D-glucose-6-phosphate in presence of 2.5 mM glucose by G6PDH coupled spectrophotometric assay. In a few lines: (§5)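 Recombinant human GK; ATP-dependent D-glucose-6-phosphate formation from D-glucose at 2.5 or 10 mM, read by continuous glucose-6-phosphate dehydrogenase coupled spectrophotometry. Activators titrated at 1% DMSO final, DMSO as control. EC50 = concentration giving half of maximal increase in product formation; maximum activity expressed as percent velocity increase vs DMSO at saturating activator. Single titration.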

A short description of data set [16]: Unbound fraction in C57BL/6 mouse plasma. Format: ADME, cell-free. In a few lines:
as §4

In data set [17] the target is T2, Hexokinase-4. The data set can be described thus: Activation of recombinant human glucokinase assessed as conversion of D-glucose to D-glucose-6-phosphate in presence of 10 mM glucose by G6PDH coupled spectrophotometric assay. In a few lines: as §5
Data set [18] has as its target T1, Hexokinase-4. Put plainly: Activation of glucokinase in primary rat hepatocytes assessed as increase in D-2-deoxyglucose-6-phosphate level in presence of D-2-deoxyglucose by HILIC LC-MS method. Type of data set: cell-based. An outline of the steps:
as §3

Data set [19] is filed under the species Rattus norvegicus. The data set can be described thus: Dose normalized Cmax in rat. Type of data set: ADME. The note with it: in vivo.
Data set [20] is described as follows: Half life in rat. Format: ADME. The note with it: in vivo.
A short description of data set [21]: Total drug level in HFD-fed C57BL/6 mouse plasma at 0.10 mg/kg, po measured at 4 hrs post dose. Format: ADME, organism-based. Particulars: 0.1 mg/kg. In a few lines:
as §1

A short description of data set [22]: Mean residence time in rat. Format: ADME. Particulars: in vivo.

As to `CN1C(=O)CCC1c1cc2[nH]c(-c3ccccn3)cc2cc1Oc1ccc(S(C)(=O)=O)nc1` (single isomer, unassigned; ent-1), the Drug uptake entry with Plasma is listed as “Dose-dependent effect”. Also, the Vd in data set [1] stood at 3.05 L/kg. The remaining at 0.5 h, 1 µM in data set [2] worked out at 75%; in [13] it was 79%. The values for the solubility in [3] and in [6] were 142 µM (≈ 65.7 µg/mL) and 194 µM (≈ 89.7 µg/mL), respectively. The compound also gave an AUC/dose in the data set listed under Rattus norvegicus [4] of 0.59 µM·kg·h/mg. Further, the EC50 on Hexokinase-4 [5] was found to be 0.9 nM; at Hexokinase-4 [15], 3.7 nM; on Hexokinase-4 [17], 2.4 nM; on Hexokinase-4 [18], 7.5 nM. In addition, the concentration at 4 h in data set [7] was determined as 12 nM; in data set [12], 3.8 nM; in [21] it was 18 nM. Moreover, the Papp in [8] and in [10] was 40 ×10⁻⁶ cm/s in each case. In data set [9], the clearance was determined as 18 mL/min/kg. The bioavailability in data set [11] turned out to be 30%. For the same compound, the fraction unbound worked out at 0.087 in data set [14] and 0.072 in [16]. The same compound gave a Cmax/dose in the data set listed under Rattus norvegicus [19] of 0.235 µM·kg/mg. For the same compound, the half-life in data set [20] was 2.8 h. Also, the MRT in data set [22] is 2.85 h.
